The values that follow come from PubChem BioAssay.

Assay [1] is described as follows: Her2 expression decrease, cell viability multiplex – SKBR3 breast tumor cells, AlphaScreen, ATP viability, primary screen (AID 461).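 For Her2 level: lower value means less Her2 protein in the cells.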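 For viability: percent of carrier control wells set as 100% viability.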 Conditions: SKBR3 Her2 protein level, 18-24 h, measured here: SKBR3 viability, ATP luminescence, at 10 µM. (In general: In Alpha technology, singlet oxygen from a donor bead excites a nearby acceptor bead.)
The target of assay [2] is Receptor tyrosine-protein kinase erbB-2 (Homo sapiens) (UniProt P04626). The description is as above. Conditions: 18-24 h, at 10 µM, stronger effect = lower value.
Sequence of Receptor tyrosine-protein kinase erbB-2 (Homo sapiens) (P04626 whole entry, looked up): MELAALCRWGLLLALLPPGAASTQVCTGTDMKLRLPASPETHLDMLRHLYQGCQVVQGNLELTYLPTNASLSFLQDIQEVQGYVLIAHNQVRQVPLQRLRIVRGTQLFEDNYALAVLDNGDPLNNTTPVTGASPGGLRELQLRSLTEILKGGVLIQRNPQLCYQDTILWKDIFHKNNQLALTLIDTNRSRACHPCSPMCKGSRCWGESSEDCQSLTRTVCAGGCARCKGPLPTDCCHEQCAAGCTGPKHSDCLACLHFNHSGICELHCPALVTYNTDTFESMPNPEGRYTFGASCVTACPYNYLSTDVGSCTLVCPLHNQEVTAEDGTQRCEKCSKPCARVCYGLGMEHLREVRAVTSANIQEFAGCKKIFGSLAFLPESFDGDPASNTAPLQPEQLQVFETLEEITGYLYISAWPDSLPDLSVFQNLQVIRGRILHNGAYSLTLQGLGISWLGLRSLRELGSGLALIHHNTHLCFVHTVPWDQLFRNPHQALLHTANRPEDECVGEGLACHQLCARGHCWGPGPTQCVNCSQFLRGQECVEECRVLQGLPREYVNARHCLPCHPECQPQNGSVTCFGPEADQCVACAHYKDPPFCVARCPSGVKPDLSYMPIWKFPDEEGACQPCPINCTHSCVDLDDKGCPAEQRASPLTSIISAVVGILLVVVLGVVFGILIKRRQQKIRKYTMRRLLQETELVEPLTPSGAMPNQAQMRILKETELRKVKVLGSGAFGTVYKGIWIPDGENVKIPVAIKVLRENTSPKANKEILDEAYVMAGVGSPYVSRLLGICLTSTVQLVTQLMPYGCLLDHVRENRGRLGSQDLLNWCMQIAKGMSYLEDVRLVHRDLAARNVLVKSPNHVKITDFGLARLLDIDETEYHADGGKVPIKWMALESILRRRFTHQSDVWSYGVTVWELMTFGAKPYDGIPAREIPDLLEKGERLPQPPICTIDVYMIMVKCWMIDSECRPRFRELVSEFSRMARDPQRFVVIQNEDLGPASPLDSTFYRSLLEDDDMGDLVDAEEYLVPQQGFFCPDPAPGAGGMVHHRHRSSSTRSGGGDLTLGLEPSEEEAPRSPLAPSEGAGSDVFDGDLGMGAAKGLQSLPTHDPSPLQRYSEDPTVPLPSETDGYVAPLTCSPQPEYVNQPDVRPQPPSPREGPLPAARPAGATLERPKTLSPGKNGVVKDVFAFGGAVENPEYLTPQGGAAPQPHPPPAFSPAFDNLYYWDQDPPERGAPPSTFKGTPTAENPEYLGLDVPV
Assay [3] in a line: reduced viability of SK-BR-3 breast cancer cells – cell-based, 24 h, human, pilot screen (AID 572;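 active = viability at or below 10% of carrier control in both of two separate runs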;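 note: compound exposure lasted between 18 and 24 h rather than exactly 24 h; 100% = carrier-treated control wells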). Conditions: SK-BR-3 viability, CellTiter-Glo luminescence, at 10 µM, stronger effect = lower value.
Assay [4] is described as follows: HUVEC growth inhibition – cell-based, human, primary screen (AID 575;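 active = viability at or below 30% in both replicate assays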;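 note: 100% = median of untreated cell wells with 0.1% DMSO on each plate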). Conditions: HUVEC proliferation, CellTiter-Glo luminescence, 72 h; at 10 µM; stronger effect = lower value. In outline:
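material = primary HUVEC, no more than 12 passages | input = 1250 cells per well | controls = vehicle and MePR control wells | measured by = CTG luminescence | times = 72 h compound incubation | format = collagen-coated 384-well format | read-out = % viability vs DMSO wells | doses = single 10 µM dose, 0.1% DMSO, from 5x medium stock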
A general note: Cellular ATP, detected with luciferase, serves as a proxy for viable cell number.

The nature of assay [5]: H69AR cell proliferation blockers – human, duplicate replicates, primary screen (AID 580;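 active = viability at or under a set limit in both replicates, limit being median viability minus 3 SD, cut at about 48% in these data, passing the limit was not always enough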;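 note: 100% = mean luminescence of untreated wells and 0% = no signal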). Conditions: H69AR lung tumor cells viability, ATP luminescence, 72 h; at 10 µM; stronger effect = lower value.
Assay [6] can be described thus: MRP1 drug-resistance reversers in H69AR cells – cell-based, doxorubicin co-treatment, pilot screen (AID 601;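 active = viability loss from added drug above about 55%, and viability with drug at most 40%, in both replicates, limit read from the data, passing the limit was not always enough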). Conditions: CellTiter-Glo, 72 h, at 10 µM; for differential viability (reversal): stronger effect = higher value.
Assay [7] is described as follows: yeast transport mutant growth inhibition pilot in 384-well plates, post-Golgi transport modulator project (AID 636; in the data active = inhibition above about 31%). Conditions: absorbance 615 nm, about 18 h, stronger effect = higher value.
A short description of assay [8]: growth suppression of yeast trafficking mutant, preliminary HTS, modulators of trafficking downstream of Golgi apparatus project, 1536-format plate, OD 615 nm (AID 637; in the data active = inhibition above about 30%). Conditions: yeast transport mutant growth, absorbance 615 nm, 18 h; stronger effect = higher value.
Where [9] appears, read: H69AR cells + 2 uM doxorubicin, measured here: viability with 2 uM doxorubicin, stronger effect = lower value.
Setting [10] is: H69AR cells, compound alone cytotoxicity.

Active and inactive are the calls of the source.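 Rule for the calls, unless noted: active = Her2 level under about 52% in both replicate screens, with viability over 70% of control (limit read from the data); inconclusive = Her2 under the limit in one screen only, or viability under 70%; inactive = Her2 level above the set limit.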

The viability is a read-out of living cells in per cent, often relative to untreated cells. What is called inhibition is the relative decrease from the control value, in per cent. As for `CCOC(=O)COc1ccc(S(=O)(=O)Nc2ccc3c(c2)OCO3)cc1`, the viability in assay [1] was 164%; in assay [3] it was 164% (inactive); in assay [4], 10.4% (active); in assay [5] it was 91% (inactive); in assay [6] (setting [9]), 92.1%; in assay [6] (setting [10]) it was 91%. For the same compound, in assay [2], the Her2 level was 113% (inactive). In addition, the differential viability (reversal) in assay [6] (H69AR cells + 2 uM doxorubicin) was -1.11% (inactive). Moreover, the inhibition was -4.21% (inactive) in assay [7] and 9.02% (inactive) in assay [8].
As for `CCC(=O)Nc1cc2nn(-c3ccccc3)nc2cc1Cl`, the viability was 91% in assay [1]; 91% (inactive) in assay [3]; 55% (inactive) in assay [4]; 68.2% (inactive) in assay [5]; 70.9% in assay [6] (setting [9]); 68.2% in assay [6] (setting [10]). For the same compound, the Her2 level in assay [2] was 90.5% (inactive). Also, in assay [6] (H69AR cells + 2 uM doxorubicin), the differential viability (reversal) was -2.75% (inactive). The inhibition in assay [7] was -7.57% (inactive); in assay [8], 5.9% (inactive).
`CC1(C)CC(=O)C(C=NCCc2ccc(S(N)(=O)=O)cc2)=C(O)C1`: the viability in assay [1] was 116%; in assay [3], 116% (inactive); in assay [4], 98.7% (inactive); in assay [5], 88% (inactive); in assay [6] (setting [9]), 90%; in assay [6] (setting [10]), 88%. Moreover, the Her2 level in assay [2] was 95% (inactive). The differential viability (reversal) in assay [6] (H69AR cells + 2 uM doxorubicin) was -2.06% (inactive). Moreover, the inhibition in assay [7] was -6.13% (inactive); in assay [8] it was -2.3% (inactive).
`CCn1nc(NC(=O)c2cccnc2)c2cc3ccccc3nc21`: the viability in assay [1] is 90%; in assay [3], 90% (inactive); in assay [4], 84.4% (inactive); in assay [5], 89.8% (inactive); in assay [6] (setting [9]) it was 74.6%; in assay [6] (setting [10]), 89.8%. Besides, the Her2 level in assay [2] was 70.5% (inactive). The differential viability (reversal) in assay [6] (H69AR cells + 2 uM doxorubicin) is 15.2% (inactive). In addition, the inhibition in assay [7] is -8.38% (inactive); in assay [8], -3.17% (inactive).
As for `Cc1ccc(C(C)n2cc(C(=O)NCCN3CCN(C)CC3)nn2)cc1` (stereo not given), the viability in assay [1] is 106%; in assay [3], 106% (inactive); in assay [4], 93.5% (inactive); in assay [5] it was 86.1% (inactive); in assay [6] (setting [9]) it was 91.1%; in assay [6] (setting [10]), 86.1%. In assay [2], the Her2 level was 94% (inactive). In addition, in assay [6] (H69AR cells + 2 uM doxorubicin), the differential viability (reversal) was -5% (inactive). In addition, the inhibition in assay [7] was -2.21% (inactive); in assay [8], -6.19% (inactive).
With `N#CC1=C(N)SC(N)=C(C#N)C1c1ccc(C(F)(F)F)cc1`, the viability in assay [1] is 90%; in assay [3], 90% (inactive); in assay [4], 56.3% (inactive); in assay [5], 84.3% (inactive); in assay [6] (setting [9]), 89.3%; in assay [6] (setting [10]) it was 84.3%. Also, in assay [2], the Her2 level is 104% (inactive). Further, in assay [6] (H69AR cells + 2 uM doxorubicin), the differential viability (reversal) is -4.95% (inactive). The results for the inhibition in assay [7] and in assay [8] were 5.58% (inactive) and 0.82% (inactive), respectively.
Turning to `CCOc1cc(C2C(C(=O)c3ccccc3)=C(C(=O)OC)Nc3nnnn32)ccc1O` (stereo not given), the viability was 113% in assay [1]; 113% (inactive) in assay [3]; 91.6% (inactive) in assay [4]; 97.6% (inactive) in assay [5]; 81.2% in assay [6] (setting [9]); 97.6% in assay [6] (setting [10]). For the same compound, the Her2 level in assay [2] was 96% (inactive). Further, the differential viability (reversal) in assay [6] (H69AR cells + 2 uM doxorubicin) is 16.4% (inactive). The inhibition in assay [7] was -1.84% (inactive); in assay [8], -5.45% (inactive).
Turning to `Cn1c(SCC(=O)N2CCN(c3cccc(Cl)c3)CC2)nnc1-c1ccncc1`, the viability is 84% in assay [1]; 84% (inactive) in assay [3]; 49.4% (inactive) in assay [4]; 79.8% (inactive) in assay [5]; 98.3% in assay [6] (setting [9]); 79.8% in assay [6] (setting [10]). For the same compound, the Her2 level in assay [2] is 76% (inactive). Further, the differential viability (reversal) in assay [6] (H69AR cells + 2 uM doxorubicin) is -18.5% (inactive). Moreover, the inhibition in assay [7] is 3.59% (inactive); in assay [8], -1.33% (inactive).
Take `Cc1ccc(NC(=O)c2ccc(NS(=O)(=O)c3c(C)noc3C)cc2)cc1C`: the viability in assay [1] was 97%; in assay [3] it was 97% (inactive); in assay [4], 84.1% (inactive); in assay [5], 95% (inactive); in assay [6] (setting [9]) it was 83.4%; in assay [6] (setting [10]) it was 95%. In addition, the Her2 level in assay [2] is 81.5% (inactive). Also, the differential viability (reversal) in assay [6] (H69AR cells + 2 uM doxorubicin) is 11.6% (inactive). The inhibition in assay [7] is -2.24% (inactive); in assay [8], -4.55% (inactive).
As for `CCCCOc1ccc(NC(=O)Cn2c(=O)ccc3c(C)cc(C)nc32)cc1`, the viability in assay [1] is 102%; in assay [3], 102% (inactive); in assay [4], 94.1% (inactive); in assay [5], 91.2% (inactive); in assay [6] (setting [9]), 79.5%; in assay [6] (setting [10]) it was 91.2%. In assay [2], the Her2 level is 104% (inactive). In addition, in assay [6] (H69AR cells + 2 uM doxorubicin), the differential viability (reversal) is 11.8% (inactive). Besides, the inhibition is -3.55% (inactive) in assay [7] and -1.45% (inactive) in assay [8].
As for `Cc1ccc(Nc2nc(N)nc(CN3CCCCCC3)n2)cc1`, the viability was 79.5% in assay [1]; 79.5% (inactive) in assay [3]; 65.7% (inactive) in assay [4]; 78.4% (inactive) in assay [5]; 88.8% in assay [6] (setting [9]); 78.4% in assay [6] (setting [10]). In assay [2], the Her2 level is 73.5% (inactive). For the same compound, the differential viability (reversal) in assay [6] (H69AR cells + 2 uM doxorubicin) is -10.4% (inactive). Also, the inhibition is -1.69% (inactive) in assay [7] and 2.83% (inactive) in assay [8].
In the case of `CCN1CCN(C(=O)c2ccc3c(=O)n(CCC4=CCCCC4)c(=O)[nH]c3c2)CC1`, the viability in assay [1] was 91%; in assay [3], 91% (inactive); in assay [4] it was 78.1% (inactive); in assay [5], 84.7% (inactive); in assay [6] (setting [9]) it was 67.9%; in assay [6] (setting [10]), 84.7%. For the same compound, the Her2 level in assay [2] was 114% (inactive). Moreover, the differential viability (reversal) in assay [6] (H69AR cells + 2 uM doxorubicin) was 16.7% (inactive). Moreover, the inhibition in assay [7] is -8.29% (inactive); in assay [8], -0.55% (inactive).
Turning to `O=C(CP(=O)(CO)CO)c1ccc(Cl)cc1`, the viability was 100% in assay [1]; 100% (inactive) in assay [3]; 100% (inactive) in assay [4]; 101% (inactive) in assay [5]; 92.3% in assay [6] (setting [9]); 101% in assay [6] (setting [10]). Moreover, in assay [2], the Her2 level was 95% (inactive). For the same compound, the differential viability (reversal) in assay [6] (H69AR cells + 2 uM doxorubicin) is 8.5% (inactive). Moreover, the inhibition in assay [7] is -0.26% (inactive); in assay [8] it was -2.18% (inactive).
As to `Cc1cc2c(cc1C)C(=O)NC(C)(C)C2`, the viability in assay [1] is 104%; in assay [3], 104% (inactive); in assay [4], 79.4% (inactive); in assay [5], 95.2% (inactive); in assay [6] (setting [9]), 109%; in assay [6] (setting [10]) it was 95.2%. The Her2 level in assay [2] is 98% (inactive). Besides, the differential viability (reversal) in assay [6] (H69AR cells + 2 uM doxorubicin) was -13.8% (inactive). Also, the inhibition in assay [7] is -2.7% (inactive); in assay [8], -1.15% (inactive).
On to `CCOc1ccc2[nH]c(=O)c(CN(Cc3nnnn3CCc3ccccc3)CC3CCCO3)cc2c1` (stereo not given), for which the viability in assay [1] is 78.5%; in assay [3], 78.5% (inactive); in assay [4], 90.6% (inactive); in assay [5] it was 78.7% (inactive); in assay [6] (setting [9]), 57.5%; in assay [6] (setting [10]) it was 78.7%. Besides, the Her2 level in assay [2] was 89% (inactive). For the same compound, the differential viability (reversal) in assay [6] (H69AR cells + 2 uM doxorubicin) was 21.2% (inactive). Moreover, the inhibition in assay [7] is -5.34% (inactive); in assay [8], -11.6% (inactive).
As to `COc1cccc(OC)c1OCCN1CCN(C(=O)c2ccco2)CC1`, the viability in assay [1] was 86.5%; in assay [3], 86.5% (inactive); in assay [4], 107% (inactive); in assay [5], 95.8% (inactive); in assay [6] (setting [9]) it was 85%; in assay [6] (setting [10]), 95.8%. In addition, the Her2 level in assay [2] was 88.5% (inactive). Also, in assay [6] (H69AR cells + 2 uM doxorubicin), the differential viability (reversal) was 10.7% (inactive). The results for the inhibition in assay [7] and in assay [8] were -6.85% (inactive) and -4.92% (inactive), respectively.
